# Experimental data from ChEMBL document CHEMBL1158758, “Cassane- and norcassane-type diterpenes from Caesalpinia crista of Indonesia and their antimalarial activity against the growth of Plasmodium falciparum” (J Nat Prod, 2005).
# System: Plasmodium falciparum
# Assay: Antimalarial activity against Plasmodium falciparum FCR3/A2
# Assay type: functional, organism-based
# Conditions: FCR-3
# Outline: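 P. falciparum FCR-3/A2 clone cultured in vitro in 24-well plates across a wide concentration range of each compound. Compounds held as 10^-2 M DMSO stocks at -20 °C (stock, not final). Daily blood smears tracked parasite growth. IC50 (50% growth inhibition vs untreated control) came from linear regression of concentration–response data.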
row,Compound,IC50
1,CC(=O)O[C@H]1CC(C)(C)[C@]2(O)CCc3c(cc4occc4c3C)[C@@]2(C)[C@H]1OC(C)=O,98 nM
2,CC(=O)O[C@H]1[C@@H](OC(C)=O)C(C)(C)[C@]2(O)CCc3c(cc4occc4c3C)[C@@]2(C)[C@H]1OC(C)=O,6500 nM
3,C=C1c2ccoc2C[C@H]2[C@H]1CC[C@@]1(O)C(C)(C)[C@H](OC(C)=O)[C@H](OC(C)=O)[C@H](OC(C)=O)[C@]21C,200 nM
4,CC(=O)O[C@H]1[C@@H](OC(C)=O)C(C)(C)[C@]2(O)CC[C@H]3C(=O)c4ccoc4C[C@@H]3[C@@]2(C)[C@H]1OC(C)=O [3-O-ACETYLNORCAESALPININ A],2000 nM
5,COC(=O)[C@@H]1c2ccoc2C[C@H]2[C@H]1[C@@H](OC(C)=O)C[C@@]1(O)C(C)(C)CC[C@H](OC(C)=O)[C@]21C [ACETOXYBONDUCELLPIN C],600 nM
6,CC(=O)O[C@H]1C[C@@H](OC(C)=O)C(C)(C)[C@]2(O)CCc3c(cc4occc4c3C)[C@@]12C [CAESALDEKARINE],4000 nM
7,CC(=O)O[C@H]1CCC(C)(C)[C@]2(O)C[C@@H]3OC(=O)[C@@H]4c5ccoc5C[C@@H]([C@@H]34)[C@@]12C [CAESALMIN B],800 nM
8,CC1(C)CC[C@H](O)[C@]2(C)[C@H]3Cc4occc4[C@H]4C(=O)O[C@@H](C[C@@]12O)[C@@H]43 [CAESALMIN G],> 10000 nM
9,C=C1c2ccoc2C[C@H]2[C@H]1CC[C@@]1(O)C(C)(C)[C@H](OC(C)=O)C[C@H](OC(C)=O)[C@]21C [CAESALPININ C],760 nM
10,CC(=O)O[C@H]1CCC(C)(C)[C@]2(O)[C@@H](OC(C)=O)[C@@H]3OC(=O)[C@@H]4c5ccoc5C[C@@H]([C@@H]34)[C@@]12C [CAESALPININ D],800 nM
11,COC(=O)[C@@H]1c2ccoc2C[C@H]2[C@H]1C[C@H](OC(C)=O)[C@@]1(O)C(C)(C)CC[C@H](OC(C)=O)[C@]21C [CAESALPININ E],6500 nM
12,COC(=O)[C@@H]1c2ccoc2C[C@H]2[C@H]1C[C@H](OC(C)=O)[C@@]1(O)C(C)(C)CCC(=O)[C@]21C [CAESALPININ F],650 nM
13,CC(=O)O[C@H]1CC(C)(C)[C@]2(O)CC[C@H]3C(=O)c4ccoc4C[C@@H]3[C@@]2(C)[C@H]1OC(C)=O [NORCAESALPININ A],800 nM
14,CC(=O)O[C@H]1C[C@@H](OC(C)=O)C(C)(C)[C@]2(O)CC[C@H]3C(=O)c4ccoc4C[C@@H]3[C@@]12C [NORCAESALPININ B],260 nM
15,CC(=O)O[C@H]1CC(C)(C)[C@]2(O)CCc3c(cc(O)c(C=O)c3C)[C@@]2(C)[C@H]1OC(C)=O [NORCAESALPININ C],5000 nM
16,CC(=O)O[C@H]1CCC(C)(C)[C@]2(O)C[C@H](O)[C@H]3C(=O)c4ccoc4C[C@@H]3[C@@]12C [NORCAESALPININ E],90 nM
